Data reported in the M2OR odorant receptor database.

Tests used:
Conditions in all cases: stereoisomer not certain
[1] = molecular target: T1, OR10R2 (Homo sapiens) (UniProt Q8NGX6)
T1 sequence (whole entry): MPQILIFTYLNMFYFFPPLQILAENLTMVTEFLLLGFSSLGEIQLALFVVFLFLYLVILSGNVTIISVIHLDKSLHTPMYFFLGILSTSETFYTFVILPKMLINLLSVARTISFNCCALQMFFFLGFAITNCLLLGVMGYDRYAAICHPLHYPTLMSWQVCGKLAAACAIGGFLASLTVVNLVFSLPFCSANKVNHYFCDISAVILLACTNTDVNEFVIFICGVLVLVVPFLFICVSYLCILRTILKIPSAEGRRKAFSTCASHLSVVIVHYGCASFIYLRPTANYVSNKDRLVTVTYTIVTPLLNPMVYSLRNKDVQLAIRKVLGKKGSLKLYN
Outline: (§1)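 Transient luciferase assays in mammalian cell lines were common, though methods varied by source. The values come from published papers and their supplementary material, with extra details from the original authors when needed. Responsive refers to a measured signal the original authors judged statistically different from baseline, and non-responsive (inactive) to the remainder.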

[2] = molecular target: T2, OR10S1 (Homo sapiens) (UniProt Q8NGN2)
T2 sequence (whole entry): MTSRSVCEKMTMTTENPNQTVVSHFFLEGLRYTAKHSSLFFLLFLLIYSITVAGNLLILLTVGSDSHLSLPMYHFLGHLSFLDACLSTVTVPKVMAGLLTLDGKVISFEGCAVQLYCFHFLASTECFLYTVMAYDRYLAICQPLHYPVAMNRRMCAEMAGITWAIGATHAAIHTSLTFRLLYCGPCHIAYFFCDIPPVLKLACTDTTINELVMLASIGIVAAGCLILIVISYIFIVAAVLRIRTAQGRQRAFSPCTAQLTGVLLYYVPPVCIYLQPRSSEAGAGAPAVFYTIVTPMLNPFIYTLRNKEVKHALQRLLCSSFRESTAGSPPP
Outline: as §1

[3] = molecular target: T3, OR10T2 (Homo sapiens) (UniProt Q8NGX3)
T3 sequence (whole entry): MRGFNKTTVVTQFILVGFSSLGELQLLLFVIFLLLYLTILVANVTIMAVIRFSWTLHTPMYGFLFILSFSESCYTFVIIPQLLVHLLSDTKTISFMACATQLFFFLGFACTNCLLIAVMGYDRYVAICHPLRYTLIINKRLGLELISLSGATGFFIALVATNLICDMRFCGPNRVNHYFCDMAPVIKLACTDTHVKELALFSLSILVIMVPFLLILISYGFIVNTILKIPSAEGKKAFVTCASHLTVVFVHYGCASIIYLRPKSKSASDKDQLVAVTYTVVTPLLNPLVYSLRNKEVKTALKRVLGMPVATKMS
Outline: as §1

[4] = molecular target: T4, OR10V1 (Homo sapiens) (UniProt Q8NGI7)
T4 sequence (whole entry): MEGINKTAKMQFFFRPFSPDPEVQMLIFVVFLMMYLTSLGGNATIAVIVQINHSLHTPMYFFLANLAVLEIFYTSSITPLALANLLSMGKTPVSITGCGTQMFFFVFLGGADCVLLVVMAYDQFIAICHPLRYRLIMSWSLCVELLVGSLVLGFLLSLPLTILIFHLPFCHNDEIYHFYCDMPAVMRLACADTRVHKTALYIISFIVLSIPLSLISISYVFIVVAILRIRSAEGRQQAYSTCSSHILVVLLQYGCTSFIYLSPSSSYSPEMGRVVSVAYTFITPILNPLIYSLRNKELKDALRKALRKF
Outline: as §1

[5] = molecular target: T5, OR10W1 (Homo sapiens) (UniProt Q8NGF6)
T5 sequence (whole entry): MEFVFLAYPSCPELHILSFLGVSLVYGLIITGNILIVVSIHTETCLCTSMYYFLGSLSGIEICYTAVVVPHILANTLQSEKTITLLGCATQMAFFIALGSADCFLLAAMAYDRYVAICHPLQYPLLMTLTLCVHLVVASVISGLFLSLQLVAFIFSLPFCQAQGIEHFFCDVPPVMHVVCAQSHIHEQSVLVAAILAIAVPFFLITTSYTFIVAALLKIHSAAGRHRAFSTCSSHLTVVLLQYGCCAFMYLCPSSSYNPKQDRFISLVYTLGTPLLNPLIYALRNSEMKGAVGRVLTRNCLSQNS
Outline: as §1

[6] = molecular target: T6, OR10X1 (Homo sapiens) (UniProt Q8NGY0)
T6 sequence (whole entry): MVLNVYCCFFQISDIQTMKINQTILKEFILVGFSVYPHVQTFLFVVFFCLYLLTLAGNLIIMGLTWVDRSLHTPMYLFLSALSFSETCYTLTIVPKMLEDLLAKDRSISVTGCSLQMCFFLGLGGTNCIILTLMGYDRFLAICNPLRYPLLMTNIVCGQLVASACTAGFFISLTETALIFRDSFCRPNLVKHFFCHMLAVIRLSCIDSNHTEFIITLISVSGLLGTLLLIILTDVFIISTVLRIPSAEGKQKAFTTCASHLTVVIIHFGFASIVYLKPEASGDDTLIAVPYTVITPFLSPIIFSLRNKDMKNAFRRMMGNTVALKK
Outline: as §1

[7] = molecular target: T7, OR10Z1 (Homo sapiens) (UniProt Q8NGY1)
T7 sequence (whole entry): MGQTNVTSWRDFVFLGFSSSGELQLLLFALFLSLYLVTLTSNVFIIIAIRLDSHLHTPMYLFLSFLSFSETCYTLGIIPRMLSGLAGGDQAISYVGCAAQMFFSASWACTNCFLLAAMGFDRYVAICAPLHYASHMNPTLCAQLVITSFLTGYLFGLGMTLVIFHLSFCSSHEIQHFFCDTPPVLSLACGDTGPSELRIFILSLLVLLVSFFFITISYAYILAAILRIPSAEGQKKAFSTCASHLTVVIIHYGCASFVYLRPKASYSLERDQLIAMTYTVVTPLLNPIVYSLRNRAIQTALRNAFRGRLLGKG
Outline: as §1

[8] = molecular target: T8, OR11A1 (Homo sapiens) (UniProt Q9GZK7)
T8 sequence (whole entry): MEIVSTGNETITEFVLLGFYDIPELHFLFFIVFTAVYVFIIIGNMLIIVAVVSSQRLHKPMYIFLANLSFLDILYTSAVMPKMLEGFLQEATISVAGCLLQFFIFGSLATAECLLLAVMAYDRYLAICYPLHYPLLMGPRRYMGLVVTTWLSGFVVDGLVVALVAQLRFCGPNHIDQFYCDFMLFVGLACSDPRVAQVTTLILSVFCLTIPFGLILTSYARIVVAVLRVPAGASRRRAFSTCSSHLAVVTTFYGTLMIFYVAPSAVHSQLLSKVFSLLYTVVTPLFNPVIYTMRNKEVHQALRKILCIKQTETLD
Outline: as §1

[9] = molecular target: T9, OR11G2 (Homo sapiens) (UniProt Q8NGC1)
T9 sequence (whole entry): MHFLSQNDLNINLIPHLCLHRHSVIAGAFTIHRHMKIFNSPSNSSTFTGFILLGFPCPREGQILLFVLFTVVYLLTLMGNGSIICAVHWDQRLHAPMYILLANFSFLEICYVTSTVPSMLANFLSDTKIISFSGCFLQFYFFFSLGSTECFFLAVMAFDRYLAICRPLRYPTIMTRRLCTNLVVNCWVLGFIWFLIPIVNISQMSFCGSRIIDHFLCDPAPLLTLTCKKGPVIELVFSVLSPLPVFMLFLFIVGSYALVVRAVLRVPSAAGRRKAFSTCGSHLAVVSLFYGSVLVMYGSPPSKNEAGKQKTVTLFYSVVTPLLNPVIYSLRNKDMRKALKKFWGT
Outline: as §1

[10] = molecular target: T10, OR11H1 (Homo sapiens) (UniProt Q8NG94)
T10 sequence (whole entry): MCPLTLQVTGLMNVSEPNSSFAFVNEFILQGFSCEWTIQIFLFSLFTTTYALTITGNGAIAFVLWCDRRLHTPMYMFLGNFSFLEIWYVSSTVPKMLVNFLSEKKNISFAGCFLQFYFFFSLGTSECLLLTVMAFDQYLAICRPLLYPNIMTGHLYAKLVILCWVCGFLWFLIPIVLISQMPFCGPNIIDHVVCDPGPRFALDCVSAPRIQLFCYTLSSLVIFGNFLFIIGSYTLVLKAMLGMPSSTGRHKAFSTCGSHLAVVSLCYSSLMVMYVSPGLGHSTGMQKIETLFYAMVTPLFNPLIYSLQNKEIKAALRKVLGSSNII
Outline: as §1

Measured: odorant receptor agonist call;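 note: active if original authors judged signal statistically different from baseline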

CCCCC(S)C(C)CO (stereo not given)
inactive: all assays above
